Measurements collected from several papers.
Each line is one published result; the experiments were not run side by side.
Target: Aurora kinase B (AURKB, Homo sapiens, UniProt Q96GD4)

SMILES	test	conditions	quantity	value
CC(=O)ON=C1C=CC(=C(C#N)c2ccccc2)C=C1	enzyme activity, inhibitor, ADP detection	2 µM	activity vs control	96%
CO[C@@H]1[C@H](N(C)C(=O)c2ccccc2)C[C@H]2O[C@]1(C)n1c3ccccc3c3c4c(c5c6ccccc6n2c5c31)C(=O)NC4	enzyme activity, inhibitor	1 µM	inhibition	94%
CCCCC(=O)Nc1ccc(-c2ccc3ncn(CCC)c(=O)c3c2)cn1	binding, competition with immobilised ligand	0.5 µM	remaining binding	76%
C[C@H]1CC[C@H](n2c3cnccc3c3cnc(Nc4ccc5c(n4)CCN(C(=O)CO)C5)nc32)CC1	cell-free assay, competition with immobilised ligand	1 µM	remaining binding	34%
C#Cc1cnc(Nc2ccnc(CO)c2)nc1Nc1ccccc1S(C)(=O)=NC#N (stereo not drawn)	cell-free assay	1 µM	remaining signal	< 10%
CN1CCN(C(=O)c2ccc(NC(=O)Nc3ccc(N(C)c4ccnc(Nc5ccc(CS(C)(=O)=O)cc5)n4)cc3)cc2)CC1	binding, competition with immobilised ligand	1 µM	remaining binding	0.4%
C#Cc1cc(-c2cc(Nc3nc(N[C@@H](C)c4ccc(F)cn4)ncc3Cl)n[nH]2)ccc1C=O	enzyme activity, inhibitor	0.2 µM	inhibition	16.6%
C=CC(=O)N1CCC([C@@H]2CCNc3c(C(N)=O)c(-c4ccc(Oc5ccccc5)cc4)nn32)CC1	enzyme activity, inhibitor	1 µM	inhibition	14%
COc1ccc2oc(-c3ccc4nc(N)oc4c3)c/c(=N\c3ccccc3NC(=O)CCN)c2c1	cell-free assay	1 µM	remaining signal	99%
N#Cc1ccc(NC(=O)Nc2ccccc2)cc1	cell-free assay, competition with immobilised ligand	25 µM	remaining binding	82%
Cc1cc(O)c(-c2ccc([C@@H](C)CN(C)C)cc2)c2c1[nH]c(=O)c1sccc12	enzyme activity, inhibitor	0.1 µM	inhibition	21.5%
C1=C/COCc2cc(ccc2OCCN2CCCC2)Nc2nccc(n2)-c2cccc(c2)COC/1	binding	0.1 µM	remaining binding	100%
